pIC50: −log10 of the molar value. Calls of active or inactive are those of the source. The rule behind the calls is not given here.
Legend:
SNB-19 [1] = assay: Anticancer activity against human SNB-19 cells assessed as cell growth inhibition measured after 3 to 5 days by MTT assay; assay type: functional, cell-based
In short: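 MTT colorimetric growth-inhibition assay in SNB-19 glioblastoma cells. IC50 obtained by fitting a logistic model to the dose-response data, as the concentration giving 50% growth inhibition relative to the DMSO control.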

MDA-MB-468 = assay: Anticancer activity against human MDA-MB-468 cells assessed as cell growth inhibition measured after 3 to 5 days by MTT assay; assay type: functional, cell-based
C6 = assay: Anticancer activity against rat C6 cells assessed as cell growth inhibition measured after 3 to 5 days by MTT assay; assay type: functional, cell-based
Quadruplex DNA [2] = assay: Stabilization of c-myc Pu22 G4 quadruplex oligonucleotide (unknown origin) assessed as anisotropic shift at 2 equivalents of compound by NMR spectroscopy; assay type: nucleic-acid assay
In short: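 1H NMR titration of the c-myc Pu22 oligomer, following the G-tetrad imino hydrogen-bonding region (10.95–11.6 ppm) for anisotropic shifts.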

[3] = Drug uptake in human SNB-19 cells assessed as punctate localization at 500 nM incubated for 10 mins followed by compound washout twice by HCS NuclearMask staining based confocal laser scanning microscopy; assay type: ADME, cell-based; details: snb-19, 10 min, 0.5 µM
In short: (§1)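 Cells plated at 20,000 cells/well and left to adhere overnight. Treatment medium was made from 5 mM DMSO stocks diluted in growth medium and applied for 10 min at growth conditions. Cells were then washed twice with PBS and fixed in 4% PFA for 10 min on ice. Imaged immediately by confocal microscopy, 60x oil objective, excitation 405 nm, emission 422 nm, with HCS NuclearMask counterstain.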

SNB-19 [4] = assay: Induction of apoptosis in human SNB-19 cells assessed as membrane blebbing at 500 nM incubated for 10 mins followed by compound washout twice by HCS NuclearMask staining based confocal laser scanning microscopy; assay type: functional, cell-based; in short: as §1
SNB-19 [5] = assay: Induction of apoptosis in human SNB-19 cells assessed as organized cell death at 500 nM incubated for 10 mins followed by compound washout twice by HCS NuclearMask staining based confocal laser scanning microscopy; assay type: functional; in short: as §1
[6] = Drug uptake in cytoplasm of human SNB-19 cells at 500 nM incubated for 10 mins followed by compound washout twice by HCS NuclearMask staining based confocal laser scanning microscopy; assay type: ADME, subcellular; details: snb-19, 10 min, 0.5 µM; in short: as §1
[7] = Drug uptake in nucleus of human SNB-19 cells at 500 nM incubated for 10 mins followed by compound washout twice by HCS NuclearMask staining based confocal laser scanning microscopy; assay type: ADME, subcellular; details: snb-19, 10 min, 0.5 µM; in short: as §1
Quadruplex DNA [8] = assay: Stabilization of c-myc Pu22 G4 quadruplex oligonucleotide (unknown origin) at 2 equivalents of compound by circular dichroism spectral analysis; assay type: nucleic-acid assay
In short: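 Pu22 at 5 µM strand in 1 mM potassium phosphate pH 6, alone or with 2 equivalents compound, annealed at 90 °C for 10 min and then cooled to 4 °C overnight. CD spectra recorded 200–400 nm at 5 °C, 1 nm bandwidth, 0.2 nm step, 0.5 s per point.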

Quadruplex DNA [9] = assay: Stabilization of c-myc Pu22 G4 quadruplex oligonucleotide (unknown origin) assessed as melting temperature at 2 equivalents of compound by thermal melting curve based analysis (reference value: 58.4 degC); assay type: nucleic-acid assay
In short: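 Annealed at 90 °C for 10 min, then cooled gradually to 4 °C overnight. CD melting monitored at 265 nm from 20–90 °C at 1 °C/min in 0.5 °C steps. Tm from a six-parameter logistic fit.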

SMILES	pIC50 (MDA-MB-468)	Activity (Quadruplex DNA [2])	pIC50 (SNB-19 [1])	pIC50 (C6)	also measured
CCOC(=O)c1c(-c2c3ccccc3c(-c3ccccc3)c3ccccc23)noc1C		Active			
Cc1onc(-c2c3ccccc3c(-c3cccc4cccnc34)c3ccccc23)c1C(=O)Nc1cc(C(=O)N(CCCN(C)C)CCCN(C)C)n(C)c1	5.93	Active	5.69	5.17	Drug uptake [3]: Active; Activity (SNB-19 [4]): Active; Activity (SNB-19 [5]): Active; Drug uptake [6]: Active; Drug uptake [7]: Not Active; Activity (Quadruplex DNA [8]): Active; Tm (Quadruplex DNA [9]): 61.7 °C
Cc1onc(-c2c3ccccc3c(-c3ccccc3)c3ccccc23)c1C(=O)Nc1cc(C(=O)N(CCCN(C)C)CCCN(C)C)n(C)c1		Active			
Cc1onc(-c2c3ccccc3c(-c3ccncc3)c3ccccc23)c1C(=O)Nc1cc(C(=O)N(CCCN(C)C)CCCN(C)C)n(C)c1	5.51		5.15	4.77	

Further lines, with some results ahead:

pIC50 (MDA-MB-468)	Activity (Quadruplex DNA [2])	SMILES	pIC50 (SNB-19 [1])	pIC50 (C6)	also measured
5.20		Cc1onc(-c2c3ccccc3c(-c3ccccn3)c3ccccc23)c1C(=O)Nc1cc(C(=O)N(CCCN(C)C)CCCN(C)C)n(C)c1	< 4.60	< 4.60	
5.89		Cc1onc(-c2c3ccccc3c(-c3cccnc3)c3ccccc23)c1C(=O)Nc1cc(C(=O)N(CCCN(C)C)CCCN(C)C)n(C)c1	5.11	< 4.60	

From ChEMBL document CHEMBL4715858, “10-N-heterocylic aryl-isoxazole-amides (AIMs) have robust anti-tumor activity against breast and brain cancer cell lines and useful fluorescence properties” (Bioorg Med Chem, 2020)
